Assay results collected from several papers.
Protocols differ between the studies behind these lines.
Target: Serine/threonine-protein kinase N1 (PKN1, Homo sapiens, UniProt Q16512)

For `Cn1cc(-c2cccc(N3CCc4c(sc5c4CC(C)(C)C5)C3=O)c2CO)cc(Nc2ccncn2)c1=O`, the inhibition was 1% (enzyme activity; inhibitor; 1 µM).
The remaining binding of `Nc1ncc(-c2nc(N3CCOCC3)nc(N3CCOCC3)n2)c(C(F)F)n1` is reported as 49% (binding; competition with immobilised ligand; 10 µM).
With `Cc1n[nH]c2ccc(-c3cncc(OC[C@@H](N)Cc4c[nH]c5ccccc45)c3)cc12` the activity vs control was -1% (enzyme activity; inhibitor; 1 µM).
The inhibition of `Cn1cc(-c2cc(F)cc(N3CCn4c(cc5c4CCCC5)C3=O)c2CO)cc(Nc2ccc(N3CCN(C4COC4)CC3)cn2)c1=O` is reported as 11% (enzyme activity; inhibitor; 0.1 µM).
`Cc1ccccc1-n1c(Cn2cnc3c(N)ncnc32)nc2cccc(C)c2c1=O` has an activity vs control of 81% (enzyme activity; inhibitor; 1 µM).
With `COc1ncccc1-c1cnn2ccc(N3CCN(C(=O)OC(C)C)CC3)nc12` the remaining binding was 90% (binding; competition with immobilised ligand; 1 µM).
For `Cn1cncc1[C@@](O)(COc1ccc(C#N)cc1-c1ccc(OC(F)(F)F)cc1)c1ccc(C#N)cc1`, the remaining binding was 100% (cell-free assay; competition with immobilised ligand; 1 µM).
The remaining signal of `O=c1[nH]c2ccccc2n1C1CCN(Cc2ccc(-c3[nH]c4cc5ncnc5cc4nc3-c3ccccc3)cc2)CC1` is reported as 90.3% (cell-free assay; 0.5 µM).
`O=c1[nH]c2ccc(Cl)cc2c(N[C@@H]2CN3CCC2CC3)c1-c1nc2ccccc2[nH]1` has an activity vs control of -1% (enzyme activity; inhibitor; 1 µM).
With `N#CC1(c2ccccn2)CCN(Cc2cc(C(=O)O)c(=O)n3ccccc23)CC1` the remaining binding was 100% (cell-free assay; competition with immobilised ligand; 1 µM).
`CC(C)(C)c1cc(C=C(C#N)C#N)cc(Br)c1O` gave a remaining activity of 94.5% (enzyme activity; inhibitor; 0.5 µM).
